Only some compounds are listed: those with a hit (about 3.5% of all), similar ones and a draw of the others.
MITF TRPM1 HTS: activators of MITF-driven TRPM1 promoter reporter, primary screen, cell-based, SK-MEL-5, luciferase, single point; SK-MEL-5 TRPM1-promoter luciferase, 24 h; % of positive control, neutral wells = 0; activation, % at 12.5 µM; hit rate 0.75% among 300,000; AID 588334, 2011;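 active = mean activation of at least 80% with every replicate also reaching 80%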
esBAF inh: Bmi1 luciferase reporter increase in mESCs, primary screen, esBAF inhibitor project, mouse ES cells, Bmi1 luciferase knock-in, single point | 24 h; 100% = twice the neutral-well signal | reporter increase, % at 12.5 µM | AID 602393, 2012 | hit rate 2% among 350,000; in the data active = activation above about 40%;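 also: a rise in the Bmi1 reporter signal indicates esBAF inhibition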
Env fusion inh: inhibitors of HIV-1 Env-driven cell-cell fusion, primary screen, HeLa-JRFL effector, CEM21 target cells, luciferase; inhibition, % at 12.3 µM; hit rate 1.1% among 360,000; AID 651610, 2012;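 active = mean replicate inhibition score of at least 50 and every replicate individually at or above 50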
Wnt act: Wnt/beta-catenin pathway activators, primary screen, cell-based, plate reader, single point. Wnt/beta-catenin reporter cell assay, activator. activation, % at 9.35 µM. hit rate 1.2% among 300,000. AID 743398, 2014; in the data active = activation above about 30%, passing the limit was not always enough
ERAP1 HTS inh: human ERAP1 aminopeptidase inhibitors, primary screen, biochemical, single point, plate reader; inhibition, % at 10.7 µM; hit rate 0.15% among 340,000; recombinant ERAP1, Leu-AMC fluorescence, 60 min; Endoplasmic reticulum aminopeptidase 1 (Homo sapiens), Q9NZ08;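 active = mean replicate inhibition of at least 30%, or all replicates individually reaching that 30% level; inactive = mean below 30% and not every replicate reaching it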
Target sequence (Q9NZ08 whole entry, looked up): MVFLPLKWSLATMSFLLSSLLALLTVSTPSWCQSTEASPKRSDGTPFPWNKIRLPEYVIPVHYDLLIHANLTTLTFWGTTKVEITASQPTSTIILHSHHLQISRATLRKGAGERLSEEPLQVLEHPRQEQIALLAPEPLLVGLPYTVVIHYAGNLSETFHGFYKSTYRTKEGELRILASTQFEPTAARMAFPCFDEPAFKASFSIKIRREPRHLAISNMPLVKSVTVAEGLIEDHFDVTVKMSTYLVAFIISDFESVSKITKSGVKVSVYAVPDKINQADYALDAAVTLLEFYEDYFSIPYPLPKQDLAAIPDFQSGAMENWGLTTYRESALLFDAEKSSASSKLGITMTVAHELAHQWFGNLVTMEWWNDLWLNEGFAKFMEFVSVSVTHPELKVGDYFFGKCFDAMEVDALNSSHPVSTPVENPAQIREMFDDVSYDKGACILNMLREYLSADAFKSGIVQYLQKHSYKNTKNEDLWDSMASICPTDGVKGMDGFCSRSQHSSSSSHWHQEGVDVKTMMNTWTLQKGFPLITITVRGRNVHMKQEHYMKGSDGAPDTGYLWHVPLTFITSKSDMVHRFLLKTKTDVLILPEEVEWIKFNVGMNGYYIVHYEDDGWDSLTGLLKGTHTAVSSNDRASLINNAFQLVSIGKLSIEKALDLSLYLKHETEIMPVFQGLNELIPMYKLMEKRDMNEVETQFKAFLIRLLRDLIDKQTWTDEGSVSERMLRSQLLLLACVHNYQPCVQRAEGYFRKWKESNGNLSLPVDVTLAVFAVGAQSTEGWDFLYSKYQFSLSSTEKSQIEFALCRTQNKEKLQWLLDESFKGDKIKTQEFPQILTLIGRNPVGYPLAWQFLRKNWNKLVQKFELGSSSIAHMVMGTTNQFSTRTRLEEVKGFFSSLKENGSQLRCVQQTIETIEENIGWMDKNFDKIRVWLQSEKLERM
Cneo AK release: Cryptococcus neoformans cell lysis inducers, primary screen, AK release luminescence, single concentration; C. neoformans lysis, adenylate kinase release luminescence, 4 h; normalised: neutral wells 0, clomiphene wells 100; lysis activity, % at 15 µM; hit rate 0.2% among 360,000;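 active = mean lysis activity across replicates of at least 80%, whatever share of replicates individually reach that level; inactive = mean lysis activity below 80%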
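Material – log-phase Cryptococcus neoformans yeast cells · Input – 5 × 10^6 yeast cells/mL · Medium – fresh YPD growth medium · Doses – single compound concentration per well · Timing – static 4 h at 37 °C with compound, 1 h detection · Detection – adenylate kinase release luminescence · Read-out – signal increase indicating cell lysis · Control set – Clomiphene as positive lysis control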
Hits are given with their value; – = inactive; · = no result given; [ ] = dose if it differs, or a comment.

SMILES | MITF TRPM1 HTS | esBAF inh | Env fusion inh | Wnt act | ERAP1 HTS inh | Cneo AK release
CN(C[C@H](Cc1ccccc1)N(CCN(CCc1ccccc1)N=O)N=O)N=O | – | – | – | – | – | –
CN(C)c1ccc(/C=N/NC(=O)CSc2ccccn2)cc1 | · | · | – | 47.8 | – | –
C[C@@H]1CN([C@@H](C)CO)C(=O)c2cc(-c3ccccc3)cnc2O[C@H]1CN(C)C(=O)Cc1cccnc1 | · | · | – | · | – | –
COc1cccc(S(=O)(=O)N[C@H]2C=C[C@H](CC(=O)NCc3ccc(F)cc3)O[C@@H]2CO)c1 | · | – | – | · | – | –
COc1ccc(S(=O)(=O)Nc2ccc3c(c2)CC(=O)N([C@H](C)CO)C[C@H](C)[C@H](CN(C)S(=O)(=O)c2ccc(C)cc2)O3)cc1 | · | – | 99.4[16.7 µM] | · | – | –
O=C(C[C@@H]1C=C[C@H](NC(=O)c2ccncc2)[C@H](CO)O1)NCCc1ccncc1 | · | – | – | · | – | –
CC(=O)c1ccc2c(c1)C1C=CCC1C(C(=O)O)N2 (stereo unspecified) | – | · | – | – | – | ·
C[C@H](NC(=O)C[C@@H]1CC[C@H](NS(=O)(=O)c2cccc(F)c2)[C@H](CO)O1)c1ccccc1 | · | – | · | · | – | –
O=C(CCCc1c[nH]c2ccccc12)N1CCCCCC1 | – | 60 | · | – | · | –
CCOc1ccccc1OCCn1nc2ccccc2n1 | · | – | – | – | – | –
C=CCNc1nc(N)c(C(=O)c2ccc3c(c2)OCO3)s1 | – | 52 | · | · | · | –
CCc1nnc(NC(=O)CSc2ncnc3c2cnn3-c2ccc(OC)cc2)s1 | – | – | – | 37.9 | · | –
C[C@H](CO)N1C[C@H](C)[C@@H](CN(C)C(=O)Nc2ccc(C(F)(F)F)cc2)Oc2c(cccc2N(C)C)C1=O | – | – | – | – | – | –
CCc1nnc(NS(=O)(=O)c2ccc(NC(=O)c3cccc(Cl)c3)cc2)s1 | 109 | – | – | – | – | ·
O=C(Nc1ccccc1)c1ccc(C(=O)Nc2ccccc2)nc1 | – | – | – | 43.7 | – | ·
CC(C)C[C@H](NC(=O)c1nc[nH]c1C(=O)N[C@@H](CC(C)C)C(=O)OC(C)(C)C)C(=O)OC(C)(C)C | · | – | 70 | – | – | –
COc1cccc(/C=N/NC(=O)CC2C(=O)NN=C2C)c1OC (stereo unspecified) | – | – | – | – | · | –
COc1cccc(/C=N/NC(=O)c2ccoc2C)c1 | · | · | – | 39.6 | – | –
O=C(CC(c1ccccc1O)N1CCCCC1)N1CCCCC1 (stereo unspecified) | · | · | – | 39 | · | ·
O=C(Nc1nccs1)c1sc2cc(Cl)ccc2c1Cl | · | 57 | – | 76 | · | –
COc1ccc(NC(=O)NC[C@H]2CC[C@H]3[C@H](CN3Cc3ccccc3C(=O)O)O2)cc1 | · | · | · | · | – | ·
CN(C)C(=O)[C@H]1[C@H](CO)[C@H]2Cn3c(ccc(C4=CCCCC4)c3=O)[C@@H]1N2Cc1cccnc1 | · | – | · | · | – | –
COC(=O)c1c(NC(=O)c2ccco2)sc(C)c1C | – | – | – | – | · | –
COc1ccc2[nH]c(=O)c3c(c2c1)OC(C)(C)C=C3 | · | – | 136.0 | – | · | –
O=C(Cn1ccsc1=NC(=O)C(F)(F)F)c1ccccc1 | – | 49 | · | · | · | –
SMILES | MITF TRPM1 HTS | esBAF inh | Env fusion inh | Wnt act | ERAP1 HTS inh | Cneo AK release
COc1ccccc1CNC(=O)C[C@H]1C[C@H]2c3cc(NC(=O)Nc4ccccc4F)ccc3O[C@H]2[C@@H](CO)O1 | · | – | – | · | – | –
COc1ccc(-c2noc(C3CCCN(C(=O)c4ccc(C)cc4)C3)n2)cc1 (stereo unspecified) | – | · | – | – | · | ·
O=C(NCc1ccccc1)C(=O)Nc1nccs1 | – | – | – | – | – | –
O=C1CC(c2ccco2)CC2=C1C=Nc1ccccc1N2 (stereo unspecified) | – | – | – | 45 | · | –
N#Cc1ccccc1NC(=O)COc1ccc2c(c1)OCO2 | 120.3 | 67.5 | – | – | – | –
Cc1cc(C)c(C)c(OCC(=O)O/N=C(\N)c2ccccn2)c1 | – | – | · | · | · | –
C[C@@H]1CN([C@H](C)CO)C(=O)c2cc(NC(=O)CCC(F)(F)F)ccc2O[C@@H](C)CCCCO[C@@H]1CN(C)Cc1ccc(C(F)(F)F)cc1 | · | – | – | · | – | –
C[C@H](CO)N1C[C@H](C)[C@@H](CN(C)C(=O)c2cccnc2)Oc2cc(C3=CCCC3)ccc2S1(=O)=O | · | – | – | · | – | –
Cc1ccc(-c2noc(C3CCCCC3)n2)cc1 | 167 | · | · | · | · | ·
O=C(Nc1ccc(NC(=O)c2cccs2)cc1Cl)c1ccco1 | – | · | – | 45.8 | – | ·
CC1CCN(C(=O)c2cc3c(ccc4ccccc43)o2)CC1 | – | · | – | 33.1 | – | –
CN(C)c1ccnc2sc3c(SCc4ccc(Cl)cc4)ncnc3c12 | 91 | · | – | · | · | ·
O=C(NCc1ccccn1)C(=O)Nc1ccccc1 | – | · | – | – | – | –
COc1ccc(S(=O)(=O)N(C)C[C@H]2Oc3ccc(NS(=O)(=O)c4ccc(Cl)cc4)cc3CC(=O)N([C@H](C)CO)C[C@H]2C)cc1 | · | – | – | · | · | –
Cc1cc2c(c(=O)o1)[C@@]1(C(=O)N(C)c3ccc([N+](=O)[O-])cc31)C1=C(CCCC1=O)O2 | · | · | – | – | – | ·
O=C(CC1CCCCC1)NCc1ccccc1Cl | – | 52.6 | – | – | – | –
COc1cc(/C=N/N=C(\N)c2nonc2N)ccc1O | – | · | – | – | – | ·
COc1ccc(OCc2cc(C(=O)N(C)Cc3cc(C)no3)no2)c(Cl)c1 | – | 48 | – | – | – | –
C[C@H]1CN([C@@H](C)CO)C(=O)c2cc(C#CC3CC3)cnc2O[C@@H]1CN(C)Cc1cccc(C(=O)O)c1 | · | – | – | · | · | –
C[C@@H]1CN([C@@H](C)CO)C(=O)c2cccc(N(C)C)c2O[C@H]1CN(C)Cc1ccncc1 | · | – | – | · | – | –
CO[C@@H]1CN(C)C(=O)c2ccc(NC(=O)c3cnccn3)cc2OC[C@@H](C)N(C(=O)c2cnccn2)C[C@H]1C | · | – | · | · | – | –

Bioassay records: PubChem BioAssay, Broad Institute
